We go through five molecules from ChEMBL document CHEMBL4376835, “Discovery of Nonpungent Transient Receptor Potential Vanilloid 1 (TRPV1) Agonist as Strong Topical Analgesic” (J Med Chem, 2020).

The target in data set [1] is Transient receptor potential cation channel subfamily A member 1 (Mus musculus) (UniProt Q8BLA8). Briefly: Agonist activity at mouse TRPA1 expressed in HEK293 cells assessed as increase in calcium influx at 1 uM incubated for 1 min by Fluo-4-AM dye based FLIPR assay. Type of data set: cell-based. In a few lines: (§1)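 Intracellular calcium influx read by FLIPR in cells individually transfected with TRPV1, hTRPA1, mTRPA1, mTRPV3 or mTRPM8. Each transfected line was also challenged with its own reference TRP-family agonist as a responsiveness check.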
Sequence of Transient receptor potential cation channel subfamily A member 1 (Mus musculus) (Q8BLA8 whole entry): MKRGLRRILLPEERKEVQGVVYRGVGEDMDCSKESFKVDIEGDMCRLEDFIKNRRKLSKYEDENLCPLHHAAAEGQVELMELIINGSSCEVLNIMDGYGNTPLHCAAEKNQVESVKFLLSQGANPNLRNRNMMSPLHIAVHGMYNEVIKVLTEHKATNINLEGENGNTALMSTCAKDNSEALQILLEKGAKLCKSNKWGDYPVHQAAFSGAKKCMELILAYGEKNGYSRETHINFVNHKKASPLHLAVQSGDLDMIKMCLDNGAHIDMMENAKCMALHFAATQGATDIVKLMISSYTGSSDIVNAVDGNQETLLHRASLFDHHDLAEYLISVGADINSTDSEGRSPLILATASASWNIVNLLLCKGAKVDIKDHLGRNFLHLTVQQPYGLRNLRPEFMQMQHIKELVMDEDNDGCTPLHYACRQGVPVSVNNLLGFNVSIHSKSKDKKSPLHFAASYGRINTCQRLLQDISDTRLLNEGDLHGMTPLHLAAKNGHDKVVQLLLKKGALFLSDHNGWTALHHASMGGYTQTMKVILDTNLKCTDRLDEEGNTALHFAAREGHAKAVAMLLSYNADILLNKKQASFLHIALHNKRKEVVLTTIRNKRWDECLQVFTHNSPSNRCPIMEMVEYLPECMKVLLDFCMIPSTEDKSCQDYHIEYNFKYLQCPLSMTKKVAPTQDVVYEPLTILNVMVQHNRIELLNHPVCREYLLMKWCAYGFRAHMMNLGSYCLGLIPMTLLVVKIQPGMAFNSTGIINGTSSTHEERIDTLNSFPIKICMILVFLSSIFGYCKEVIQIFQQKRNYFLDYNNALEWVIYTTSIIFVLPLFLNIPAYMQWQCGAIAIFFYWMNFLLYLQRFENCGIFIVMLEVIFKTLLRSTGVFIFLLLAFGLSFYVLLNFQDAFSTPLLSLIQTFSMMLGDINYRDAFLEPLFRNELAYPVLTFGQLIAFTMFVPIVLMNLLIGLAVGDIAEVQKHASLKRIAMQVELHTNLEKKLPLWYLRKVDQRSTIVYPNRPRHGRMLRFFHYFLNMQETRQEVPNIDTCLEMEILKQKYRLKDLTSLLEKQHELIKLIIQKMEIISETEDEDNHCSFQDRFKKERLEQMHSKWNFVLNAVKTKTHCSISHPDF

The target of data set [2] is Transient receptor potential cation channel subfamily A member 1 (Homo sapiens) (UniProt O75762). Kind of data set: Agonist activity at human TRPA1 expressed in HEK293 cells assessed as increase in calcium influx at 100 uM incubated for 1 min by Fluo-4-AM dye based FLIPR assay. In kind it is cell-based. A digest of the protocol: as §1
Sequence of Transient receptor potential cation channel subfamily A member 1 (Homo sapiens) (O75762 whole entry): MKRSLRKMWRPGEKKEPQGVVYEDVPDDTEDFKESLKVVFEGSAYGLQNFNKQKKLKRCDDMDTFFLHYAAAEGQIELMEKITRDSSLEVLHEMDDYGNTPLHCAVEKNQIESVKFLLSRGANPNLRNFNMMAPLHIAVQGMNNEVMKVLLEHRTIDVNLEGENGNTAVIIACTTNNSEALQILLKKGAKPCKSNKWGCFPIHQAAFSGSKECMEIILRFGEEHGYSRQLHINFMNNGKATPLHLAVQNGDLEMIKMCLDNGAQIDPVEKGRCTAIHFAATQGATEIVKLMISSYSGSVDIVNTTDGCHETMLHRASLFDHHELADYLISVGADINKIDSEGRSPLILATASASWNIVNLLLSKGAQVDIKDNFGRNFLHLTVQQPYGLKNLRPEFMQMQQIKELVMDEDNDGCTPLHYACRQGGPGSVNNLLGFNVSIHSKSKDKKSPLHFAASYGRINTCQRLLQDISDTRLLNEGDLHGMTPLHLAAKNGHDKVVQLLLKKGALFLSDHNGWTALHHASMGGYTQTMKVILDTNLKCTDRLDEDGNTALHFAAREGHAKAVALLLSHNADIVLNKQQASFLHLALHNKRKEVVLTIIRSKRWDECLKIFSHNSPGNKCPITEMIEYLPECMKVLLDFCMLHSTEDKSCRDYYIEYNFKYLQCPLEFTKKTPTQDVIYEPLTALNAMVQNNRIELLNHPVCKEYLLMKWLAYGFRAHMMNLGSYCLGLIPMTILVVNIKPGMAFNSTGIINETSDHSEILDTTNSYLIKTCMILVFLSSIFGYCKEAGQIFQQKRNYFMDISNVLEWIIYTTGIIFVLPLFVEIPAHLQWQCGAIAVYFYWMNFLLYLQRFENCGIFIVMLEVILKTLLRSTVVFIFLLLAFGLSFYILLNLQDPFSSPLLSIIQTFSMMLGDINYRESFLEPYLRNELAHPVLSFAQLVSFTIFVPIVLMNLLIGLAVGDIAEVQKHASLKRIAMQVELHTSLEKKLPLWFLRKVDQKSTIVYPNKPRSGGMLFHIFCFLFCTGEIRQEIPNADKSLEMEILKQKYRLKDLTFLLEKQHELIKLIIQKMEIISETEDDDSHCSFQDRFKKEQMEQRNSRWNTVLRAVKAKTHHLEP
In data set [3] the test system is Mus musculus. Kind of data set: Induction of hypothermia in ICR mouse assessed as decrease in body temperature at 3 mg/kg, ip measured after 30 mins. Type of data set: functional, organism-based.
Data set [4] in a line: Toxicity in ip dosed ICR mouse administered as single dose. In kind it is organism-based. To be noted: in vivo.
A short description of data set [5]: Toxicity in po dosed ICR mouse administered as single dose. In kind it is organism-based. To be noted: in vivo.
The nature of data set [6]: Toxicity in ICR mouse assessed as skin irritation by measuring ear scratching administered topically and measured for 30 mins. To be noted: in vivo, topical_or_ocular, 0.5 h. A digest of the protocol: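 Ear scratching test: a solution of the agent was applied to mouse ears, and scratching movements were counted over the following 30 min.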
The nature of data set [7]: Drug uptake in porcine skin assessed as dermal accumulation applied topically as carbopol-gel with 1% formulation measured for 8 hrs by Franz diffusion cell based in vitro transdermal delivery test. Type of data set: ADME, tissue-based, Sus scrofa, Zone of skin. To be noted: pig.
Data set [8] in a line: Systemic drug absorption in porcine skin assessed as drug accumulation in acceptor Franz cell applied topically as carbopol-gel with 1% formulation measured for 8 hrs by Franz diffusion cell based in vitro transdermal delivery test. To be noted: pig. Type of data set: ADME, tissue-based, Sus scrofa, Zone of skin.
Data set [9] can be described thus: Toxicity in ICR mouse assessed as ear edema administered topically and measured after 30 mins. To be noted: in vivo, topical_or_ocular, 0.5 h. In a few lines:
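Ear swelling test: a solution of the agent was applied to mouse ears, and ear punch biopsies were collected 30 min later and weighed.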

Data set [10] has as its target Transient receptor potential cation channel subfamily M member 8 (Mus musculus) (UniProt Q8R4D5). Kind of data set: Agonist activity at mouse TRPM8 expressed in HEK293 cells assessed as increase in calcium influx at 1 uM incubated for 1 min by Fluo-4-AM dye based FLIPR assay. Type of data set: cell-based.
Data set [11] concerns Rattus norvegicus. Briefly: Analgesic activity in ip dosed L5/L6 spinal nerve ligation-induced neuropathic pain Sprague-Dawley rat model assessed as increase in paw withdrawal threshold in response to von frey filament compound administered at day 14 after ligation and measured up to 1.5 hrs after drug dosing by up and down method. In kind it is functional. In a few lines:
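Rat spinal nerve ligation model of neuropathic pain. Compound was given i.p. at 1, 2, 5 or 10 mg/kg; a gabapentin 65 mg/kg i.p. arm and a saline i.p. arm were run alongside. Von Frey withdrawal thresholds were taken pre-surgery and on days 1, 7 and 14, then at 0.5, 1 and 1.5 h post-dose. Mean±SEM, n=7-8.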

The subject of data set [12] is Mus musculus. Briefly: Analgesic activity in ip dosed formalin-induced nociception ICR mouse model assessed as reduction in pain behaviour by measuring less licking of formalin injected hind paw pretreated with compound 30 mins prior to formalin induction by formalin test. In kind it is functional. A digest of the protocol: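 Mice were dosed i.p. with 0.1–10 mg/kg, with vehicle and gabapentin (50, 100 mg/kg i.p.) arms. 2% formalin was injected into the dorsal hindpaw, and paw-licking time was recorded for the first phase (5 min) and the second phase (20–30 min). ED50 was taken from the dose–response. Mean±SEM, n=8.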

Data set [13] has as its target T1, Transient receptor potential cation channel subfamily V member 3 (Mus musculus) (UniProt Q8K424).
T1 sequence (whole entry): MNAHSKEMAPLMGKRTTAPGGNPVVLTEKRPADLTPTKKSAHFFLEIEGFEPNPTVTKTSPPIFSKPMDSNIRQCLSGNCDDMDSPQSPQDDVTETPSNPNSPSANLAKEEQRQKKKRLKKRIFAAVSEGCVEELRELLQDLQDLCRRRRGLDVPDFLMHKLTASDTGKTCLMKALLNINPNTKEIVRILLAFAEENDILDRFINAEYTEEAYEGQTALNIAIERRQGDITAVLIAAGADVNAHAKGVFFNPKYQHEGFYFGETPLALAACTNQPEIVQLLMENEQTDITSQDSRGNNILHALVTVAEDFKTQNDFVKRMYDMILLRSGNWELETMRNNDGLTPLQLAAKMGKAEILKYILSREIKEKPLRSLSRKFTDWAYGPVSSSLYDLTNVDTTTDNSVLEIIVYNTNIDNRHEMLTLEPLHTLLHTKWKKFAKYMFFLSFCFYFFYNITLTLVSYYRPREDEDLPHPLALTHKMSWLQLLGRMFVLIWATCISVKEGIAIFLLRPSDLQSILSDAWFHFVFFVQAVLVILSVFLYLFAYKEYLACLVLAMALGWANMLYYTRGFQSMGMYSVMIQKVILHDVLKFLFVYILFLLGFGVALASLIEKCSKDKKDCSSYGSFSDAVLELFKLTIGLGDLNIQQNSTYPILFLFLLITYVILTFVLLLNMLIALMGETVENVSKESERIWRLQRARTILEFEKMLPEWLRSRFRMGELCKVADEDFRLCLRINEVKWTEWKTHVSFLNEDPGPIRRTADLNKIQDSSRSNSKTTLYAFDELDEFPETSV
Briefly: Agonist activity at mouse TRPV3 expressed in HEK293 cells assessed as increase in calcium influx at 10 uM incubated for 1 min by Fluo-4-AM dye based FLIPR assay. In kind it is cell-based.

The source made the active and inactive calls.

What is called LD50 is the dose expected to kill half of the subjects tested. A low value points to greater toxicity. By ED50 is commonly meant the dose that gives a 50% effect, or the effect in half of the subjects.

Sequence of Transient receptor potential cation channel subfamily M member 8 (Mus musculus) (Q8R4D5 whole entry): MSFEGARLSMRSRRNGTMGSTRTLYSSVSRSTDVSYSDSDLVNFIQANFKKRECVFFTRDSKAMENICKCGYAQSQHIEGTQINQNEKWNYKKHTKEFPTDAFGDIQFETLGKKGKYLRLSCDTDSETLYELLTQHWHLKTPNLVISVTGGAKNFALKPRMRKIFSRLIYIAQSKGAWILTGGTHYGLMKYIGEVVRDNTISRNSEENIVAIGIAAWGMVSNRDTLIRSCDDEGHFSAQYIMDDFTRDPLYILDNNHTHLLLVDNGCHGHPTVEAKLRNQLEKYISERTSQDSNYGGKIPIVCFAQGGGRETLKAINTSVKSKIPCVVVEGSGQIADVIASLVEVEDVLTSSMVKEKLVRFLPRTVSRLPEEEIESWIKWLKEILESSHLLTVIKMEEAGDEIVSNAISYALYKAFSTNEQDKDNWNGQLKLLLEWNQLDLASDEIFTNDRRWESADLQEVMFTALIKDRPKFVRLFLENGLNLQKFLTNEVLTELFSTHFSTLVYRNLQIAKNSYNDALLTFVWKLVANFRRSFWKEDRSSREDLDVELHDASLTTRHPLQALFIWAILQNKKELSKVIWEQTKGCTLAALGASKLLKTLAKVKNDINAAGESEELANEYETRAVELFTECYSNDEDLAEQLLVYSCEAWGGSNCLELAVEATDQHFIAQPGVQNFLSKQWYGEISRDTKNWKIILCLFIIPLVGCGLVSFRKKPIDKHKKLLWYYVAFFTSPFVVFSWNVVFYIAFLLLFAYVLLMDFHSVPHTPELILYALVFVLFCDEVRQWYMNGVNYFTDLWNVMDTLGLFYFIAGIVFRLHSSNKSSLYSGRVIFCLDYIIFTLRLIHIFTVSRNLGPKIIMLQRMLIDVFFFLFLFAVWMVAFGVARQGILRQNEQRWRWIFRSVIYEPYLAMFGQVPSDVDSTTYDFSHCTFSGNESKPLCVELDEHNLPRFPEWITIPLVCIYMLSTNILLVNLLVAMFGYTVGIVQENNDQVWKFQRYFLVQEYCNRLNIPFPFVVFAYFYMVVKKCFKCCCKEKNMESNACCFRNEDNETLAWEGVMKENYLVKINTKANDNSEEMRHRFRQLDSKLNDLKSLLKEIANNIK

`O=C/C=C/c1ccccc1`: the outcome in data set [1] and in data set [2] was Active.
In the case of `COc1cc(CNC(=O)CCCC/C=C/C(C)C)ccc1O` [CAPSAICIN], the result in data set [3] was Active. The results for the LD50 in data set [4] and in data set [5] were 7.5 mg/kg and 119 mg/kg, respectively. Also, the Activity entry in data set [6] and in data set [9] was “Toxic” in each case. For the same molecule, in data set [7], the Drug uptake entry is “Active”. Moreover, the Drug absorption entry in [8] is recorded as “Active”.
Regarding `CC1CCC(C(C)C)C(O)C1` (stereo not drawn), in data set [10], the outcome was Active.
Regarding `NCC1(CC(=O)O)CCCCC1` [GABAPENTIN], the figures for the ED50 in data set [11] and in [12] were at least 30 mg/kg and at least 40 mg/kg, respectively.
Regarding `CC12CCC(CC1=O)C2(C)C` (stereo not drawn), the result in [13] was Active.
